In publication PMC3993931 (Journal of Medicinal Chemistry, 2014):

Columns and labels:
HCT116 cells = assay: Cell viability assay; assay type: cell-based, human; conditions: for IC50: Homo sapiens, HCT-116, read-out: antiproliferative activity
Procedure, shortened: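 HCT116 cells (ATCC) were grown in DMEM with 10% FBS at 37 °C, 5% CO2. They were seeded at 1 × 10^4 cells/well and treated 24 h later with a range of test-compound concentrations or 1% EtOH solvent control. After 48 h, viability was read by MTT per the kit instructions.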

VEGFR2 = assay: Immunoblot of xenograft tumors for RTK; assay type: in vivo, mouse; conditions: higher dose (0.25 mg/kg), end of efficacy study
HCT116 xenograft = assay: In vivo efficacy, HCT116 xenograft mouse model
[1] = cited from earlier work
[2] = Aqueous stability, pH 4.88; assay type: physicochemical; conditions: Figure 3 conditions generally, especially acidic (pH 4.88)
[3] = system: colorectal tumor xenograft; conditions: cited from earlier work
[4] = system: met proto-oncogene receptor (MET); assay: Immunoblot analysis for RTK; assay type: cell-based, human; conditions: HCT116, 24 h
Procedure, shortened: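 HCT116 cells were seeded at 4 × 10^5 cells/well in 6-well plates and dosed the next day with graded test-compound concentrations or 1% EtOH. After 24 h, whole-cell lysates were made in PhosphoSafe buffer, protein was quantified by BCA, and equal protein was run on 4–12% SDS-PAGE. Blots on PVDF were probed with anti-Met plus secondary antibody, with chemiluminescent detection.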

In the case of `CC[C@H](C)[C@H]1C(=O)N2CCC[C@H]2C(=O)O[C@H](C(C)(C)C)C[C@@H](C)C[C@H](O)C(C)(C)C2=N[C@@H](CCC(=O)N[C@@H](Cc3ccc(OC)cc3)C(=O)N(C)[C@@H](C)C(=O)N1C)CS2` [Compound 1c, Apratoxin S8], the IC50 (HCT116 cells) is reported as 1 to 2 nM, the “VEGFR2 expression levels in tumors” value (VEGFR2) is reported as “detectable reduction in VEGFR2 expression levels” and the tumor growth inhibition (HCT116 xenograft; 0.1 mg/kg (~2 μg/mouse) daily ip for 16 days) is reported as “about 50%”. For the same compound, the “effect on tumor growth” value (HCT116 xenograft; 0.25 mg/kg (~5 μg/mouse) daily ip for 16 days) was “strongly retarded the tumor growth” and the “signs of toxicity (weight loss, abnormal behavior)” value (HCT116 xenograft; 0.1 and 0.25 mg/kg daily ip for 16 days) was “did not observe signs of toxicity”.
In the case of `CC[C@H](C)[C@H]1C(=O)N2CCC[C@H]2C(=O)O[C@H](C(C)(C)C)C[C@@H](C)C[C@H](O)[C@@H](C)C2=N[C@@H](CCC(=O)N[C@@H](Cc3ccc(OC)cc3)C(=O)N(C)[C@@H](C)C(=O)N1C)CS2` [Compound 34-epi-1a, apratoxin S6], the “potency relative to 1a” value ([1]; ref 2a) is given as “same potency”.
In the case of `CC[C@H](C)[C@H]1C(=O)N2CCC[C@H]2C(=O)O[C@H](C(C)(C)C)C[C@@H](C)C[C@H](O)[C@H](C)C2=N[C@@H](CCC(=O)N[C@@H](Cc3ccc(OC)cc3)C(=O)N(C)[C@@H](C)C(=O)N1C)CS2` [Compound 1a, apratoxin S4], the “relative in vitro stability” value [2] is given as “somewhat less stable than 1c”, the “potency and efficacy versus apratoxin A” value ([3]; colorectal tumor xenograft model ref 2a) is given as “greater potency and efficacy” and the tolerability in vivo ([3]; ref 2a) is given as “much better tolerated”.
In the case of `CC[C@H](C)[C@H]1C(=O)N2CCC[C@H]2C(=O)O[C@H](C(C)(C)C)C[C@@H](C)C/C=C/C2=N[C@@H](CCC(=O)N[C@@H](Cc3ccc(OC)cc3)C(=O)N(C)[C@@H](C)C(=O)N1C)CS2` [apratoxin E], the “activity relative to other apratoxins” value ([1]; ref 1c) is listed as “much reduced activity”.
With `CC[C@H](C)[C@H]1C(=O)N2CCC[C@H]2C(=O)O[C@H](C(C)(C)C)C[C@@H](C)C[C@H](O)CC2=N[C@@H](CCC(=O)N[C@@H](Cc3ccc(OC)cc3)C(=O)N(C)[C@@H](C)C(=O)N1C)CS2` [Compound 1b, Apratoxin S7] the “relative in vitro stability” value [2] was “somewhat less stable than 1c” and the IC50 (HCT116 cells) was 1 to 2 nM.
In the case of `CC[C@H](C)[C@H]1C(=O)N2CCC[C@H]2C(=O)O[C@H](C(C)(C)C)C[C@@H](C)C[C@H](O)[C@H](C)C2=N[C@H](CCC(=O)N[C@@H](Cc3ccc(OC)cc3)C(=O)N(C)[C@@H](C)C(=O)N1C)CS2` [Compound 1d, Apratoxin S9], the “relative in vitro stability” value [2] is reported as “slightly enhanced compared with that of 1a”, the “fold potency over the other apratoxins” value (HCT116 cells; all three assays (cell growth, MET levels, VEGF-A secretion)) is reported as 2–3 fold and the “potency in reducing MET levels” value [4] is reported as “picomolar (subnanomolar) potency”.
